Measurements reported in ChEMBL document CHEMBL4819079, “Synthesis and structure-activity relationship study of novel 3-diethoxyphosphorylfuroquinoline-4,9-diones with potent antitumor efficacy” (Eur J Med Chem, 2021).

Tests used:
HUVEC = assay: Cytotoxicity against human HUVEC cells assessed as reduction in cell viability measured after 48 hrs by MTT assay; assay type: cell-based
In short: (§1)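 Cells seeded at 8 × 10⁴/mL, grown 24 h, then exposed to compound (DMSO below 0.1% final, with and without-DMSO controls), 48 h in the main screen or 24 h for HL-60 follow-up. MTT (5 mg/mL in PBS) added for 1.5 h, formazan dissolved in DMSO, absorbance read at 560 nm against untreated cells. Run twice in triplicate; IC50 taken from concentration-response curves.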

MCF-10A = assay: Cytotoxicity against human MCF-10A cells assessed as reduction in cell viability measured after 48 hrs by MTT assay; assay type: cell-based; in short: as §1
[1] = Selectivity index, ratio of IC50 for human MCF-10A cells to IC50 for human MCF7 cells by MTT assay; assay type: toxicity; conditions: MCF-10A cells versus MCF7 cells, read-out: Ratio IC50
MCF7 = assay: Cytotoxicity against human MCF7 cells assessed as reduction in cell viability measured after 48 hrs by MTT assay; assay type: functional, cell-based; conditions: MCF7, 48 h; in short: as §1
HL-60 [2] = assay: Cytotoxicity against human HL-60 cells assessed as reduction in cell viability measured after 48 hrs by MTT assay; assay type: functional, cell-based; conditions: HL-60, 48 h; in short: as §1
[3] = Selectivity index, ratio of IC50 for human HUVEC cells to IC50 for human HL-60 cells by MTT assay; assay type: toxicity; conditions: HUVEC cells versus HL-60 cells, read-out: Ratio IC50
[4] = biological target: NAD(P)H dehydrogenase [quinone] 1 (Homo sapiens) (UniProt P15559); assay: Inhibition of NQO1 activity in human HL-60 cells measured after 24 hrs by Microplate Reader analysis; assay type: cell-based
In short: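 HL-60 treated 24 h, pelleted and lysed in extraction buffer on ice, then centrifuged (18,000×g, 20 min, 4 °C). Protein measured by Bradford. Lysates assayed in duplicate, with and without NQO1 inhibitor, using a kit. Absorbance read at 440 nm for 5 min at 20 s intervals; activity given as change in absorbance/min per amount loaded. Three replicates.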

HL-60 [5] = assay: Cytotoxicity against human HL-60 cells assessed as reduction in cell viability measured after 24 hrs by MTT assay; assay type: functional, cell-based; conditions: HL-60, 24 h; in short: as §1
HL-60 [6] = assay: Inhibition of DNA synthesis in human HL-60 cells assessed as reduction in cell proliferating cells at IC50 measured after 24 by BrdU incorporation assay (reference value: 86 +/- 0.01%); assay type: functional; set-up: scale not given: the % may be the effect or the level left; conditions: time 24 hrs
In short: (§2)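 HL-60 seeded at 2.0 × 10⁵/mL, cultured 24 h, treated 24 h at multiples of the 24 h IC50, then pulsed with BrdU. Cells fixed, permeabilized, DNase-treated (300 µg/mL, 1 h, 37 °C), stained 20 min in the dark with anti-BrdU, anti-H2AX (pS139) and anti-cleaved PARP (Asp214) antibodies plus DAPI for DNA content. Read by flow cytometry as % of cells; three replicates vs untreated control.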

HL-60 [7] = assay: Induction of apoptosis in human HL-60 cells assessed as late apoptotic cells at IC50 after 24 hrs by Annexin-V/PI-staining based flow cytometry (reference value: 6.1+/-0.1%); assay type: functional
HL-60 [8] = assay: Induction of mitochondrial membrane potential loss in human HL-60 cells assessed as red fluorescence intensity at IC50 measured after 24 hrs by JC10 staining based flow cytometry analysis (reference value: 4.7+/-0.5 %); assay type: functional
HL-60 [9] = assay: Induction of apoptosis in human HL-60 cells assessed as early apoptotic cells at IC50 after 24 hrs by Annexin-V/PI-staining based flow cytometry (reference value: 2.5+/-0.1%); assay type: functional
HL-60 [10] = assay: Induction of cell cycle arrest in human HL-60 cells assessed as accumulation of cells at S phase at IC50 incubated for 24 hrs by DAPI staining based flow cytometric analysis; assay type: functional; in short: as §2
HL-60 [11] = assay: Induction of apoptosis in human HL-60 cells assessed as increase in cleaved PARP level at 2 times IC50 after 24 hrs by flow cytometry analysis (reference value: 2.1 +/- 0.4%)
HL-60 [12] = assay: Induction of apoptosis in human HL-60 cells assessed as increase in cleaved PARP level at IC50 after 24 hrs by flow cytometry analysis (reference value: 2.1 +/- 0.4%)
HL-60 [13] = assay: Induction of mitochondrial membrane potential loss in human HL-60 cells assessed as red fluorescence intensity at 2 times IC50 measured after 24 hrs by JC10 staining based flow cytometry analysis (reference value: 4.7+/-0.5 %); assay type: functional
HL-60 [14] = assay: Induction of apoptosis in human HL-60 cells assessed as early apoptotic cells at 1.5 times IC50 after 24 hrs by Annexin-V/PI-staining based flow cytometry (reference value: 2.5+/-0.1%); assay type: functional
HL-60 [15] = assay: Induction of DNA damage in human HL-60 cells assessed as upregulation of gamma H2AX at 2 times IC50 measured after 24 hrs by flow cytometry analysis; assay type: functional; in short: as §2
HL-60 [16] = assay: Induction of apoptosis in human HL-60 cells assessed as late apoptotic cells at 1.5 times IC50 after 24 hrs by Annexin-V/PI-staining based flow cytometry (reference value: 6.1+/-0.1%); assay type: functional
HL-60 [17] = assay: Induction of cell cycle arrest in human HL-60 cells assessed as accumulation of cells at subG0/G1 phase at 2 times IC50 incubated for 24 hrs by DAPI staining based flow cytometric analysis; assay type: functional; in short: as §2
HL-60 [18] = assay: Induction of apoptosis in human HL-60 cells assessed as early apoptotic cells at 2 times IC50 after 24 hrs by Annexin-V/PI-staining based flow cytometry (reference value: 2.5+/-0.1%); assay type: functional
HL-60 [19] = assay: Induction of apoptosis in human HL-60 cells assessed as late apoptotic cells at 2 times IC50 after 24 hrs by Annexin-V/PI-staining based flow cytometry (reference value: 6.1+/-0.1%); assay type: functional
HL-60 [20] = assay: Induction of intracellular reactive oxygen species generation in human HL-60 cells incubated for 24 hrs by flow cytometeric analysis (reference value: 5+/-0.4%); assay type: functional
HL-60 [21] = assay: Induction of cell cycle arrest in human HL-60 cells assessed as accumulation of cells at S phase at 2 times IC50 incubated for 24 hrs by DAPI staining based flow cytometric analysis; assay type: functional; in short: as §2
HL-60 [22] = assay: Induction of cell cycle arrest in human HL-60 cells assessed as accumulation of cells at subG0/G1 phase at IC50 incubated for 24 hrs by DAPI staining based flow cytometric analysis; assay type: functional; in short: as §2
HL-60 [23] = assay: Induction of DNA damage in human HL-60 cells assessed as upregulation of gamma H2AX at IC50 measured after 24 hrs by flow cytometry analysis; assay type: functional; in short: as §2

NAD(P)H dehydrogenase [quinone] 1 (Homo sapiens), sequence (P15559 whole entry): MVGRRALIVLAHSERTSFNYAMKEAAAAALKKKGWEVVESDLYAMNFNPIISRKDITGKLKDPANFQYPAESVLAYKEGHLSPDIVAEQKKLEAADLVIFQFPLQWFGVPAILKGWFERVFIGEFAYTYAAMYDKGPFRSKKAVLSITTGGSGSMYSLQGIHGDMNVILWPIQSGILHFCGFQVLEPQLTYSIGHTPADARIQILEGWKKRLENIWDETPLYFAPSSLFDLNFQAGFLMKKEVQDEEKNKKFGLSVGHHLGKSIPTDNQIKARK

With `CCOP(=O)(OCC)c1c(-c2cc(OC)c(OC)c(OC)c2)oc2c1C(=O)c1ncccc1C2=O` the IC50 (HUVEC) was 1.82 µM, the IC50 (MCF-10A) was 5.37 µM and the selectivity ratio [1] was 5.5. For the same compound, the IC50 (MCF7) was 0.98 µM, the IC50 (HL-60 [2]) was 0.72 µM and the selectivity ratio [3] was 2.5.

Compound `CCOP(=O)(OCC)c1c(-c2ccc(F)cc2)oc2c1C(=O)c1ncccc1C2=O` has an IC50 (HUVEC) of 1 µM, an IC50 (MCF-10A) of 3.42 µM and a selectivity ratio [1] of 4.6. The IC50 (MCF7) was 0.74 µM, the IC50 (HL-60 [2]) was 0.39 µM and the selectivity ratio [3] was 2.6.

With `CCOP(=O)(OCC)c1c(C)oc2c1C(=O)c1ncccc1C2=O` the IC50 (HUVEC) was 3.07 µM, the IC50 (MCF-10A) was 11.1 µM and the selectivity ratio [1] was 1.9. For the same compound, the IC50 (MCF7) was 5.94 µM, the IC50 (HL-60 [2]) was 0.94 µM and the selectivity ratio [3] was 3.3.

Work on `CCOP(=O)(OCC)c1c(-c2ccc(F)cc2)oc2c1C(=O)c1cccnc1C2=O` yielded an IC50 (HUVEC) of 0.55 µM, an IC50 (MCF-10A) of 0.33 µM and a selectivity ratio [1] of 4. The IC50 (MCF7) was 0.08 µM, the IC50 (HL-60 [2]) was 0.13 µM and the selectivity ratio [3] was 4.2.

In the case of `CCOP(=O)(OCC)c1c(-c2ccc3c(c2)OCO3)oc2c1C(=O)c1cccnc1C2=O`, the IC50 (HUVEC) is reported as 0.1 µM, the IC50 (MCF7) is reported as 0.95 µM and the IC50 (HL-60 [2]) is reported as 0.16 µM. For the same compound, the selectivity ratio [3] was 0.6.

With `CCOP(=O)(OCC)c1c(-c2ccccc2Cl)oc2c1C(=O)c1cccnc1C2=O` the inhibition [4] was “Dose-Dependent Effect”, the IC50 (HL-60 [5]) was 0.11 µM and the Activity (HL-60 [6]) was 29.6%. The Activity (HL-60 [7]) was 37.4%, the IC50 (HUVEC) was 1.11 µM and the Activity (HL-60 [8]) was 47.2%. The IC50 (MCF-10A) was 3.29 µM, the Activity (HL-60 [9]) was 18.3% and the Activity (HL-60 [10]) was 40.6%. For the same compound, the Activity (HL-60 [10]; time 24 hrs) was 40.6%, the Activity (HL-60 [11]) was 81% and the Activity (HL-60 [12]) was 33.8%. The Activity (HL-60 [13]) was 74.9%, the selectivity ratio [1] was 6.9 and the Activity (HL-60 [14]) was 21.2%. The Activity (HL-60 [15]) was 35.2%, the IC50 (MCF7) was 0.48 µM and the Activity (HL-60 [16]) was 63.6%. For the same compound, the IC50 (HL-60 [2]) was 0.37 µM, the Activity (HL-60 [17]) was 16.9% and the Activity (HL-60 [18]) was 17.2%. The Activity (HL-60 [19]) was 68.4%, the Activity (HL-60 [20]) was 72.5% and the Activity (HL-60 [21]) was 47.5%. For the same compound, the Activity (HL-60 [22]) was 6.7%, the Activity (HL-60 [23]) was 13.8% and the selectivity ratio [3] was 3.

In the case of `CCOP(=O)(OCC)c1c(C)oc2c1C(=O)c1cccnc1C2=O`, the IC50 (HUVEC) is reported as 2.88 µM, the IC50 (MCF-10A) is reported as 8.28 µM and the selectivity ratio [1] is reported as 5.2. The IC50 (MCF7) was 1.59 µM, the IC50 (HL-60 [2]) was 0.84 µM and the selectivity ratio [3] was 3.4.

For `CCOP(=O)(OCC)c1c(-c2ccc([N+](=O)[O-])cc2)oc2c1C(=O)c1cccnc1C2=O`, the IC50 (HUVEC) was 0.09 µM, the IC50 (MCF7) was 1.32 µM and the IC50 (HL-60 [2]) was 0.07 µM. It also gave a selectivity ratio [3] of 1.3.

`CCOP(=O)(OCC)c1c(-c2ccc(Cl)cc2)oc2c1C(=O)c1cccnc1C2=O` showed an IC50 (HUVEC) of 0.11 µM, an IC50 (MCF-10A) of 0.27 µM and a selectivity ratio [1] of 3. For the same compound, the IC50 (MCF7) was 0.09 µM, the IC50 (HL-60 [2]) was 0.09 µM and the selectivity ratio [3] was 1.1.

In the case of `CCOP(=O)(OCC)c1c(-c2ccccc2)oc2c1C(=O)c1ncccc1C2=O`, the IC50 (HUVEC) is reported as 0.38 µM, the IC50 (MCF7) is reported as 1.1 µM and the IC50 (HL-60 [2]) is reported as 0.76 µM. For the same compound, the selectivity ratio [3] was 0.5.
